Screening data as filed in PubChem BioAssay.
TAAR1 agonist: agonists of human TAAR1 | activation, % at 3 µM | CHO RD-HGA16 TAAR1, Fluo-8 calcium fluorescence; vehicle wells 0%, saturating PEA agonist 100% | 0.99% of 360,000 active;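 active = activation above the mean activation of all test compounds in the run plus 3 SD, cut at about 38% in these data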
Target sequence (Q96RJ0 whole entry, looked up): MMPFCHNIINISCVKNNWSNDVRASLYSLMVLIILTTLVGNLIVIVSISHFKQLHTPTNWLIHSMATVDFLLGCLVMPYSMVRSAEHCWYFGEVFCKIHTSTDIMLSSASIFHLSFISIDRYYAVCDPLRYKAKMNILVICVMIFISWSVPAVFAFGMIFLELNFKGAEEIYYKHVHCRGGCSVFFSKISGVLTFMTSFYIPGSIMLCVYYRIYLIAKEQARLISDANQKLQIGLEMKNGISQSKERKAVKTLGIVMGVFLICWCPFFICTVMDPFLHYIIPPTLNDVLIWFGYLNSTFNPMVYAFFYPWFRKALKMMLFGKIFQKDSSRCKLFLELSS
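System: CHO RD-HGA16 cells carrying human TAAR1 plus Gα16; Incubation: 17-24 h seeding, 75 min 37 °C dye, 30 min RT; Measured by: Fluo-8 fluorescence, 5 s baseline then 140 s kinetic read; Control set: DMSO and PEA EC100; Replication: single well for each compound.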
GalR3 antag: human GalR3 antagonism | O60755 | HEK293 GalR3-CNG cAMP membrane potential fluorescence; galR3 body fused to GalR1 C-terminus | inhibition, % at 3 µM | 0.44% of 360,000 active;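 active = inhibition above the screen-wide average plus 3 SD, cut at about 13% in these data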;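 note: forskolin and galanin both at EC90 stimulate the cells; cAMP rise reported by CNG channel membrane potential dye signal; 0% = forskolin plus galanin with DMSO and 100% = forskolin alone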
OX1R antag-1: antagonists of human orexin 1 receptor; O43613; CHO/OX1R cells, Fluo-8 calcium fluorescence, orexin A; inhibition, % at 5 µM; 0.43% of 330,000 active;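 active = inhibition above its plate's threshold, mean inhibition of all tested compounds on the plate plus 3 SD, cut at about 37% in these data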;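 note: 0% = orexin A challenge wells and 100% = SB-334867-A antagonist wells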
TAAR1 antagonist: antagonists of human TAAR1. Q96RJ0. CHO RD-HGA16 TAAR1, Fluo-8 calcium fluorescence, antagonist. inhibition, % at 3 µM. 1.5% of 360,000 active. AID 624466;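 active = inhibition above a per-plate cutoff, the mean inhibition of test compounds on that plate plus 3 SD, cut at about 49% in these data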;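 note: 0% = DMSO plus EC80 beta-PEA response and 100% = DMSO alone without agonist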
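Assay system: CHO-derived RD-HGA16 cells stably expressing human TAAR1 plus Gα16. Timing: 140 s kinetic read after compound, 140 s after agonist. Technique: kinetic Fluo-8 calcium fluorescence measurement. Measure: % inhibition of agonist calcium response.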
CHO parental Ca: counter-screen: ATP calcium response change in parental CHO cells; inhibition, % at 5.6 µM; parental CHO-K1, ATP-induced calcium, Fluo-8 fluorescence; 0.63% of 330,000 active;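 active = inhibition above that plate's mean sample inhibition plus 3 SD, cut at about 26% in these data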;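 note: 0% = ATP-challenged DMSO wells and 100% = DMSO wells without ATP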
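Assay system – parental CHO cells · Reagent – ATP stimulus · Detection – intracellular calcium via Fluo-8 no-wash fluorescent dye · Evaluation – percent inhibition of ATP-evoked calcium rise, normalized to controls · Controls – ATP wells versus no-ATP DMSO wells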
OX1R antag-2: antagonists of human orexin 1 receptor (OX1R); O43613; inhibition, % at 6.6 µM; OX1R-expressing cells, FRET antagonist read-out; 1.8% of 330,000 active; in the data active = inhibition mostly above about 38%, no sharp cut-off; inactive = mostly below about 40%;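 note: 0% = agonist challenge alone and 100% = reference antagonist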
* hit, by the source's call; . = no result shown. A selection: hits, their analogues and other compounds. The true share with any hit is near 4.2%.

SMILES	TAAR1 agonist	GalR3 antag	OX1R antag-1	TAAR1 antagonist	CHO parental Ca	OX1R antag-2
O=C(CSc1nnc(-c2cccnc2)n1CCc1ccccc1)N1CCCCC1	-0.4	4.0	-1.5	-3.1	-7.2	15.8
Cc1ccc(S(=O)(=O)NNC(=O)c2c(O)c3ccccc3[nH]c2=O)cc1	1.1	2.6	-25.3	-31.6	-11.5	12.2
NC(=O)c1ccc(SCC(=O)OCC(=O)N2CCN(C(=O)c3ccco3)CC2)c([N+](=O)[O-])c1	0.4	1.0	-7.9	-18.4	-7.8	57.6*
COc1cccc(OC)c1C(=O)Nc1ccc(Br)c(C(=O)c2ccccc2)c1	-0.9	0.1	-25.7	52.9*	-21.9	19.2
COc1ccccc1/C=C/C(=O)c1cc(Br)ccc1OC(=O)c1ccco1	5.8	1.8	17.9	24.9	2.1	29.2
O=C(NCc1cccnc1)c1noc2c1CCCC2	.	.	-15.5	.	-7.7	13.0
CN(C)CCCNS(=O)(=O)c1ccc(-n2nnc3ccccc32)c([N+](=O)[O-])c1	-3.5	-9.3	-25.1	2.5	-20.4	67.5*
O=C(NCCN1CCOCC1)c1cc2ccccc2[nH]1	11.5	-1.7	-9.5	-6.4	-13.7	7.6
C/C(=N\NC(=O)c1cc(O)ccc1O)c1cccc(NC(=O)c2cccc(Cl)c2)c1	19.0	-0.8	-7.8	44.7	-11.4	19.6
CC(C(=O)NCc1ccco1)n1nc(-c2ccccc2)c2cc(Cl)ccc21 (configuration not stated)	-1.3	4.9	-36.2	8.7	-19.9	14.7
Cc1cc2c3c(c1)C1(SCC(=O)N1c1ccc(F)cc1)C(=O)N3C(C)(C)CC2C (configuration not stated)	48.4*	-6.1	18.4	8.9	10.1	4.9
C#Cc1ccccc1OCCCN1CCC(C(O)(c2ccccc2)c2ccccc2)CC1	39.5*	-9.9	.	50.5*	.	.
COc1ccccc1CNC(=O)C(=O)NCC(c1ccco1)N1CCOCC1 (configuration not stated)	3.1	5.8	-11.3	-15.0	-8.9	6.6
CCOC(=O)CSC1=N/C(=C\c2cc(OC)c(OC)c(OC)c2)C(=O)N1C	19.2	7.0	-8.1	26.1	-8.9	24.6
NC1=NC[C@H](Cc2ccccc2)N1CCCCC1CCCCC1	32.8	-0.7	74.7*	57.8*	73.5*	-12.4
CCN1CCN(C2=C(NS(=O)(=O)c3ccc(C)cc3)C(=O)c3ccccc3C2=O)CC1	0.3	-8.0	-8.0	-2.5	-10.8	61.3*
CNCc1ccccc1Sc1cccc2ccccc12	4.1	-13.1	-14.5	15.9	-22.6	19.1
COc1ccccc1/C=C/CN1CCCC(CO)(Cc2cccc(Cl)c2)C1 (configuration not stated)	3.1	-4.1	61.0*	-12.1	33.6*	69.2*
O=C1c2cccc(OCC(=O)N3CCCc4ccccc43)c2CCN1Cc1cccnc1	11.2	1.7	-11.6	27.7	-2.3	29.2
N#Cc1cnc2ncnn2c1-c1ccccc1	5.0	-2.2	-3.8	4.4	-5.8	23.3
CCC(=O)NC(Nc1sc2c(c1C(=O)OC)CCCC2)(C(F)(F)F)C(F)(F)F	39.8*	-10.7	7.2	63.6*	45.6*	26.9
CC(CN(C)Cc1ccccc1)OC(=O)c1cccs1 (configuration not stated)	11.6	-6.8	-44.1	0.2	-18.9	19.1
CC(=O)c1ccc(OC(C)C)c(CSC(=N)N)c1	30.2	1.6	-6.7	-9.5	-9.7	14.9
O=C(Cc1ccccc1)NCc1ccc(-n2cccc2)cc1	37.9*	-2.4	-18.3	12.7	-7.5	12.5
COc1cc(CNC(=O)c2cc(-c3cc(F)ccc3OCC3CCCO3)n[nH]2)cc(OC)c1 (configuration not stated)	4.8	-3.5	.	52.7*	.	.
